≈ marks a conversion by molar mass, not a printed value. Bounds are passed on as bounds.

What all share (format): functional
For assay [1], the system named is Staphylococcus aureus. Description: Antimicrobial activity against Staphylococcus aureus 6 expressing inducible ermB after 20 hrs by agar dilution method. Put shortly:
(§1)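 Agar dilution MIC. S. aureus seed culture was grown in sensitivity test broth. Cell suspension (about 10⁶ CFU/ml) was inoculated onto sensitivity disk agar with 5% horse blood and incubated at 37 °C for 20 h. MIC was the lowest drug concentration that prevented visible growth.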
A general note: Agar dilution tests growth on a series of plates holding different concentrations.

For assay [2], the system named is Haemophilus influenzae. Briefly: Antimicrobial activity against drug-susceptible Haemophilus influenzae 1 after 20 hrs by agar dilution method. Particulars: Haemophilus influenzae, 20 h; read-out: MIC. An outline of the steps:
(§2)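 Streptococci, H. influenzae and M. catarrhalis were precultured on blood agar plates. Suspensions of about 10⁶ CFU/ml were inoculated onto sensitivity disk agar supplemented with 5% horse blood and incubated at 37 °C for 20 h. MIC was read as the lowest drug concentration with no visible growth.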

Assay [3] deals with Moraxella catarrhalis. Briefly: Antimicrobial activity against drug-susceptible Moraxella catarrhalis 2 after 20 hrs by agar dilution method. Particulars: Moraxella catarrhalis, 20 h; read-out: MIC. Put shortly:
as §2

In assay [4] the test system is Streptococcus pneumoniae. Briefly: Antimicrobial activity against Streptococcus pneumoniae 6 constitutively expressing ermB after 20 hrs by agar dilution method. The following applies: Streptococcus pneumoniae, 20 h; read-out: MIC. Put shortly: as §2
Assay [5] has as its system Streptococcus pneumoniae. Description: Antimicrobial activity against drug-susceptible Streptococcus pneumoniae DP1 Type1 after 20 hrs by agar dilution method. The following applies: Streptococcus pneumoniae, 20 h; read-out: MIC. Put shortly: as §2
Assay [6] concerns Staphylococcus aureus. Description: Antimicrobial activity against drug-susceptible Staphylococcus aureus 2 after 20 hrs by agar dilution method. Particulars: Staphylococcus aureus, 20 h; read-out: MIC. An outline of the steps: as §1
The subject of assay [7] is Staphylococcus aureus. Description: Antimicrobial activity against Staphylococcus aureus 4 constitutively expressing ermA after 20 hrs by agar dilution method. An outline of the steps:
as §1

Assay [8] deals with Streptococcus pyogenes. Briefly: Antimicrobial activity against drug-susceptible Streptococcus pyogenes 1 after 20 hrs by agar dilution method. Particulars: Streptococcus pyogenes, 20 h; read-out: MIC. An outline of the steps: as §2
The test system of assay [9] is Haemophilus influenzae. Description: Antimicrobial activity against drug-susceptible Haemophilus influenzae 2 after 20 hrs by agar dilution method. The following applies: Haemophilus influenzae, 20 h; read-out: MIC. An outline of the steps: as §2
The test system of assay [10] is Streptococcus pneumoniae. Briefly: Antimicrobial activity against Streptococcus pneumoniae 8 expressing inducible ermB after 20 hrs by agar dilution method. The following applies: Streptococcus pneumoniae, 20 h; read-out: MIC. An outline of the steps: as §2
The test system of assay [11] is Streptococcus pneumoniae. Briefly: Antimicrobial activity against Streptococcus pneumoniae 9 expressing mefA after 20 hrs by agar dilution method. The following applies: Streptococcus pneumoniae, 20 h; read-out: MIC. Put shortly: as §2
The subject of assay [12] is Streptococcus pneumoniae. Briefly: Antimicrobial activity against Streptococcus pneumoniae 10 expressing mefA after 20 hrs by agar dilution method. The following applies: Streptococcus pneumoniae, 20 h; read-out: MIC. An outline of the steps:
as §2

Assay [13] deals with Streptococcus pyogenes. Briefly: Antimicrobial activity against Streptococcus pyogenes 3 expressing mefA after 20 hrs by agar dilution method. Particulars: Streptococcus pyogenes, 20 h; read-out: MIC. Put shortly:
as §2

Assay [14] concerns Staphylococcus aureus. Description: Antimicrobial activity against Staphylococcus aureus 5 expressing inducible ermB after 20 hrs by agar dilution method. Particulars: Staphylococcus aureus, 20 h; read-out: MIC. An outline of the steps:
as §1

In assay [15] the test system is Moraxella catarrhalis. Briefly: Antimicrobial activity against drug-susceptible Moraxella catarrhalis 1 after 20 hrs by agar dilution method. The following applies: Moraxella catarrhalis, 20 h; read-out: MIC. Put shortly: as §2
Assay [16] relates to Haemophilus influenzae. Briefly: Antimicrobial activity against drug-susceptible Haemophilus influenzae 3 after 20 hrs by agar dilution method. The following applies: Haemophilus influenzae, 20 h; read-out: MIC. An outline of the steps: as §2
Assay [17] concerns Streptococcus pyogenes. Briefly: Antimicrobial activity against Streptococcus pyogenes 2 constitutively expressing ermB after 20 hrs by agar dilution method. An outline of the steps:
as §2

Assay [18] deals with Staphylococcus aureus. Briefly: Antimicrobial activity against drug-susceptible Staphylococcus aureus 3 after 20 hrs by agar dilution method. The following applies: Staphylococcus aureus, 20 h; read-out: MIC. An outline of the steps:
as §1

For assay [19], the system named is Staphylococcus aureus. Description: Antimicrobial activity against drug-susceptible Staphylococcus aureus 209P JC-1 after 20 hrs by agar dilution method. Particulars: Staphylococcus aureus, 209P, 20 h; read-out: MIC. Put shortly:
as §1

The test system of assay [20] is Streptococcus pneumoniae. Description: Antimicrobial activity against Streptococcus pneumoniae 5 constitutively expressing ermB/mefA after 20 hrs by agar dilution method. The following applies: Streptococcus pneumoniae, 20 h; read-out: MIC. An outline of the steps:
as §2

Assay [21] concerns Haemophilus influenzae. Description: Antimicrobial activity against drug-susceptible Haemophilus influenzae 4 after 20 hrs by agar dilution method. The following applies: Haemophilus influenzae, 20 h; read-out: MIC. Put shortly:
as §2

Assay [22] relates to Streptococcus pneumoniae. Briefly: Antimicrobial activity against Streptococcus pneumoniae 7 expressing inducible ermB after 20 hrs by agar dilution method. Particulars: Streptococcus pneumoniae, 20 h; read-out: MIC. An outline of the steps:
as §2

In assay [23] the test system is Streptococcus pneumoniae. Briefly: Antimicrobial activity against drug-susceptible Streptococcus pneumoniae 2 after 20 hrs by agar dilution method. The following applies: Streptococcus pneumoniae, 20 h; read-out: MIC. Put shortly:
as §2

In the case of `CCOC(=O)[C@H]1[C@H](C)O[C@@H](O[C@H]2[C@H](N(C)C)[C@@H](O)[C@H](O[C@H]3[C@@H](CC=O)C[C@@H](C)[C@@H](OC(C)=O)CN(CCCCc4ccccc4)C[C@@H](C)NC(=O)C[C@@H](OC(=O)CC)[C@@H]3OC)O[C@@H]2C)C[C@@]1(C)OC(C)=O`, the MIC against Staphylococcus aureus [1] was 2 µg/mL (≈ 1.99 µM); with Haemophilus influenzae [2], over 128 µg/mL; in the assay with Moraxella catarrhalis [3] it was 1 µg/mL (≈ 0.994 µM); in the assay on Streptococcus pneumoniae [4], over 128 µg/mL; in the assay on Streptococcus pneumoniae [5], 0.5 µg/mL (≈ 0.497 µM); with Staphylococcus aureus [6], 4 µg/mL (≈ 3.98 µM). Also, the MIC was over 128 µg/mL against Staphylococcus aureus [7]; 0.5 µg/mL (≈ 0.497 µM) in the assay on Streptococcus pyogenes [8]; 4 µg/mL (≈ 3.98 µM) in the assay with Haemophilus influenzae [9]; 32 µg/mL (≈ 31.8 µM) with Streptococcus pneumoniae [10]; 1 µg/mL (≈ 0.994 µM) with Streptococcus pneumoniae [11]; 1 µg/mL (≈ 0.994 µM) with Streptococcus pneumoniae [12]. Besides, the MIC was 1 µg/mL (≈ 0.994 µM) in the assay with Streptococcus pyogenes [13]; 1 µg/mL (≈ 0.994 µM) in the assay on Staphylococcus aureus [14]; 1 µg/mL (≈ 0.994 µM) with Moraxella catarrhalis [15]; 16 µg/mL (≈ 15.9 µM) in the assay with Haemophilus influenzae [16]; over 128 µg/mL in the assay on Streptococcus pyogenes [17]; 2 µg/mL (≈ 1.99 µM) in the assay on Staphylococcus aureus [18]. For the same compound, the MIC with Staphylococcus aureus [19] is 1 µg/mL (≈ 0.994 µM); in the assay with Streptococcus pneumoniae [20], over 128 µg/mL; in the assay on Haemophilus influenzae [21] it was 16 µg/mL (≈ 15.9 µM); in the assay with Streptococcus pneumoniae [22] it was 32 µg/mL (≈ 31.8 µM); in the assay with Streptococcus pneumoniae [23], 1 µg/mL (≈ 0.994 µM).

Turning to `CCOC(=O)[C@H]1[C@H](C)O[C@@H](O[C@H]2[C@H](N(C)C)[C@@H](O)[C@H](O[C@H]3[C@@H](CC=O)C[C@@H](C)[C@@H](O)CN(CCCCc4ccccc4)CCCNC(=O)C[C@@H](OC(=O)CC)[C@@H]3OC)O[C@@H]2C)C[C@@]1(C)OC(C)=O`, the MIC in the assay with Staphylococcus aureus [1] is 0.5 µg/mL (≈ 0.519 µM); with Haemophilus influenzae [2] it was 8 µg/mL (≈ 8.3 µM); in the assay with Moraxella catarrhalis [3] it was 0.25 µg/mL (≈ 0.259 µM); in the assay on Streptococcus pneumoniae [4], over 128 µg/mL; with Streptococcus pneumoniae [5] it was 0.13 µg/mL (≈ 0.135 µM); in the assay on Staphylococcus aureus [6] it was 1 µg/mL (≈ 1.04 µM). Further, the MIC is over 128 µg/mL in the assay with Staphylococcus aureus [7]; 0.13 µg/mL (≈ 0.135 µM) in the assay with Streptococcus pyogenes [8]; 0.5 µg/mL (≈ 0.519 µM) in the assay with Haemophilus influenzae [9]; 16 µg/mL (≈ 16.6 µM) in the assay on Streptococcus pneumoniae [10]; 0.25 µg/mL (≈ 0.259 µM) in the assay on Streptococcus pneumoniae [11]; 0.25 µg/mL (≈ 0.259 µM) in the assay with Streptococcus pneumoniae [12]. Also, the MIC in the assay on Streptococcus pyogenes [13] is 0.5 µg/mL (≈ 0.519 µM); in the assay on Staphylococcus aureus [14], 0.25 µg/mL (≈ 0.259 µM); in the assay with Moraxella catarrhalis [15], 0.13 µg/mL (≈ 0.135 µM); in the assay on Haemophilus influenzae [16], 2 µg/mL (≈ 2.07 µM); with Streptococcus pyogenes [17], over 128 µg/mL; in the assay on Staphylococcus aureus [18], 0.25 µg/mL (≈ 0.259 µM). In addition, the MIC in the assay on Staphylococcus aureus [19] was 0.25 µg/mL (≈ 0.259 µM); in the assay with Streptococcus pneumoniae [20] it was over 128 µg/mL; with Haemophilus influenzae [21] it was 4 µg/mL (≈ 4.15 µM); with Streptococcus pneumoniae [22], 16 µg/mL (≈ 16.6 µM); in the assay with Streptococcus pneumoniae [23], 0.25 µg/mL (≈ 0.259 µM).

Take `CCOC(=O)[C@H]1[C@H](C)O[C@@H](O[C@H]2[C@H](N(C)C)[C@@H](O)[C@H](O[C@H]3[C@@H](CC=O)C[C@@H](C)[C@@H](OC(C)=O)CN(C)CCN(CCCCc4ccccc4)C(=O)C[C@@H](OC(=O)CC)[C@@H]3OC)O[C@@H]2C)C[C@@]1(C)OC(C)=O`: the MIC was 1 µg/mL (≈ 0.994 µM) with Staphylococcus aureus [1]; over 128 µg/mL in the assay with Haemophilus influenzae [2]; 2 µg/mL (≈ 1.99 µM) with Moraxella catarrhalis [3]; over 128 µg/mL with Streptococcus pneumoniae [4]; 0.13 µg/mL (≈ 0.129 µM) in the assay on Streptococcus pneumoniae [5]; 2 µg/mL (≈ 1.99 µM) with Staphylococcus aureus [6]. Besides, the MIC against Staphylococcus aureus [7] is over 128 µg/mL; in the assay on Streptococcus pyogenes [8], 0.5 µg/mL (≈ 0.497 µM); with Haemophilus influenzae [9], 8 µg/mL (≈ 7.95 µM); with Streptococcus pneumoniae [10], 16 µg/mL (≈ 15.9 µM); in the assay with Streptococcus pneumoniae [11], 0.5 µg/mL (≈ 0.497 µM); in the assay with Streptococcus pneumoniae [12] it was 0.5 µg/mL (≈ 0.497 µM). Besides, the MIC in the assay with Streptococcus pyogenes [13] was 2 µg/mL (≈ 1.99 µM); in the assay on Staphylococcus aureus [14], 0.5 µg/mL (≈ 0.497 µM); in the assay on Moraxella catarrhalis [15], 1 µg/mL (≈ 0.994 µM); in the assay with Haemophilus influenzae [16], over 128 µg/mL; in the assay on Streptococcus pyogenes [17], over 128 µg/mL; in the assay with Staphylococcus aureus [18], 1 µg/mL (≈ 0.994 µM). For the same compound, the MIC in the assay on Staphylococcus aureus [19] was 1 µg/mL (≈ 0.994 µM); with Streptococcus pneumoniae [20], over 128 µg/mL; with Haemophilus influenzae [21] it was 16 µg/mL (≈ 15.9 µM); in the assay on Streptococcus pneumoniae [22], 16 µg/mL (≈ 15.9 µM); with Streptococcus pneumoniae [23], 0.5 µg/mL (≈ 0.497 µM).

With `CCOC(=O)[C@H]1[C@H](C)O[C@@H](O[C@H]2[C@H](N(C)C)[C@@H](O)[C@H](O[C@H]3[C@@H](CC=O)C[C@@H](C)[C@@H](O)CN(CCCCc4ccccc4)CCCCNC(=O)C[C@@H](OC(=O)CC)[C@@H]3OC)O[C@@H]2C)C[C@@]1(C)OC(C)=O`, the MIC against Staphylococcus aureus [1] is 1 µg/mL (≈ 1.02 µM); in the assay with Haemophilus influenzae [2], 16 µg/mL (≈ 16.4 µM); in the assay with Moraxella catarrhalis [3] it was 0.25 µg/mL (≈ 0.256 µM); in the assay with Streptococcus pneumoniae [4], over 128 µg/mL; in the assay on Streptococcus pneumoniae [5], 0.13 µg/mL (≈ 0.133 µM); in the assay with Staphylococcus aureus [6], 1 µg/mL (≈ 1.02 µM). In addition, the MIC against Staphylococcus aureus [7] is over 128 µg/mL; in the assay with Streptococcus pyogenes [8] it was 0.06 µg/mL (≈ 0.0613 µM); with Haemophilus influenzae [9], 1 µg/mL (≈ 1.02 µM); in the assay on Streptococcus pneumoniae [10], 8 µg/mL (≈ 8.18 µM); in the assay with Streptococcus pneumoniae [11] it was 0.13 µg/mL (≈ 0.133 µM); with Streptococcus pneumoniae [12], 0.13 µg/mL (≈ 0.133 µM). In addition, the MIC is 0.25 µg/mL (≈ 0.256 µM) in the assay on Streptococcus pyogenes [13]; 0.25 µg/mL (≈ 0.256 µM) in the assay with Staphylococcus aureus [14]; 0.13 µg/mL (≈ 0.133 µM) in the assay with Moraxella catarrhalis [15]; 4 µg/mL (≈ 4.09 µM) in the assay on Haemophilus influenzae [16]; over 128 µg/mL with Streptococcus pyogenes [17]; 0.5 µg/mL (≈ 0.511 µM) in the assay on Staphylococcus aureus [18]. Moreover, the MIC was 0.25 µg/mL (≈ 0.256 µM) in the assay on Staphylococcus aureus [19]; over 128 µg/mL in the assay on Streptococcus pneumoniae [20]; 8 µg/mL (≈ 8.18 µM) with Haemophilus influenzae [21]; 8 µg/mL (≈ 8.18 µM) in the assay with Streptococcus pneumoniae [22]; 0.25 µg/mL (≈ 0.256 µM) with Streptococcus pneumoniae [23].

The values above are taken from ChEMBL document CHEMBL1151705, “Novel azalides derived from 16-membered macrolides. Part II: Isolation of the linear 9-formylcarboxylic acid and its sequential macrocyclization with an amino alcohol or an azidoamine” (2008).
